Assay results pooled from the literature.
Protocols differ between the studies behind these lines.
CYP2E1: Cytochrome P450 2E1 (CYP2E1, Homo sapiens, UniProt P05181)

O=c1[nH]c2sc(-c3ccc(Cl)cc3)cc2c(=O)n1O  viability (HFF; cell growth or viability, MTS; 10 µM, 7 days): 101%
CC(C)(C)NC(=O)CN1C(=O)Cc2c([nH]c3ccc(Br)cc23)-c2ccc(Cl)cc21  CC50 (J774; cell growth or viability, WST-1; 24 h): ≥ 100 µM
C[C@@H](c1ccc2nccn2c1)n1nnc2ncc(-c3cnn(C)c3)nc21  IC50 (CYP2E1; enzyme activity, inhibitor; human, liver microsomes; pH 7.4): 100 µM
O=c1[nH]c2cc(-c3ccc(F)cc3)sc2c(=O)n1O  viability (HFF; cell growth or viability, MTS; 10 µM, 7 days): 61%
CCN(CC)C(=O)[C@@]1(c2ccccc2)C[C@H]1CN  Cmax (male cynomolgus monkey, plasma; oral, 30 mg/kg): 5020 ng/mL
O=c1[nH]c2sc3c(c2c(=O)n1O)CCN(Cc1ccccc1)C3  viability (HFF; cell growth or viability, MTS; 10 µM, 7 days): 104%
CCc1cc(/C(C)=N/OCc2ccc(C3CCCCC3)c(C(F)(F)F)c2)ccc1CN1CC(C(=O)O)C1  inhibition (CYP2E1; enzyme activity, inhibitor; human, liver microsomes; 100 µM, 20 min): 32.6%
CC(C)(C)OC(=O)CN1C(=O)Cc2c([nH]c3ccc(Br)cc23)-c2ccc(Cl)cc21  CC50 (J774; cell growth or viability, WST-1; 24 h): ≤ 100 µM
Cn1ccc(COc2cnc(C(N)=O)cc2-c2ccc(O[11CH3])cc2F)n1  tracer uptake (male mouse, pancreas; intravenous, 2.5 MBq, 1 h): 5.87 %ID/g
O=c1[nH]c2c(-c3ccccc3)csc2c(=O)n1O  viability (HFF; cell growth or viability, MTS; 10 µM, 7 days): 130%
Nc1ccc(C=Cc2ccc([125I])cc2)cc1  tracer uptake (Swiss mouse, brain; intravenous, 5 µCi, 2 h): 1.12 %ID/g
O=C(CCCCCCC(=O)Nc1ccc(CC[18F])cc1)NO  tracer uptake (male nude mouse, stomach; intravenous, 2 h, tumour-bearing): 1 %ID/g
CN(C)C(=O)CN1C(=O)Cc2c([nH]c3ccc(Br)cc23)-c2ccc(Cl)cc21  CC50 (J774; cell growth or viability, WST-1; 24 h): ≥ 100 µM
CC1COc2ccccc2N1C(=O)C(Cl)Cl (stereo not drawn)  microsomal CLint (metabolic stability; female monkey, liver microsomes; 5 µM, pH 7.4): 1400 µL/min/mg
O=c1[nH]c2cc(-c3ccccc3)sc2c(=O)n1O  viability (HFF; cell growth or viability, MTS; 10 µM, 7 days): 85%
